Data reported in ChEMBL document CHEMBL1123625, “Synthesis and antitumor activity of tropolone derivatives. 6. Structure-activity relationships of antitumor-active tropolone and 8-hydroxyquinoline derivatives” (J Med Chem, 1987).
≈ marks a conversion by molar mass, not a printed value. Calls of active or inactive are those of the source. No cut-off for these calls is given here.

Key:
Mus musculus [1] = experiment: Antitumor activity against leukemia P388 cell line in mice was determined at 400 mg/kg intraperitoneal dose; IA means inactive; format: functional, organism-based; parameters: dose 400 mg/kg
Method in brief: (§1)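 Mice bearing leukemia P388, dosed intraperitoneally; activity read out as % T/C.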

[2] = Antitumor activity was determined by the ability to inhibit KB cell growth; format: functional, cell-based; conditions: Homo sapiens
Method in brief: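 KB cell growth inhibition, reported as IC50 in μg/mL.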

Mus musculus [3] = experiment: Antitumor activity against leukemia P388 cell line in mice was determined at 100 mg/kg intraperitoneal dose; format: functional; method in brief: as §1
Mus musculus [4] = experiment: Antitumor activity against leukemia P388 cell line in mice was determined at 400 mg/kg intraperitoneal dose; format: functional; method in brief: as §1
Mus musculus [5] = experiment: Antitumor activity against leukemia P388 cell line in mice was determined at 12.5 mg/kg intraperitoneal dose; format: functional; method in brief: as §1
Mus musculus [6] = experiment: Antitumor activity against leukemia P388 cell line in mice was determined at 3.1 mg/kg intraperitoneal dose; format: functional; method in brief: as §1
Mus musculus [7] = experiment: Antitumor activity against leukemia P388 cell line in mice was determined at 6.3 mg/kg intraperitoneal dose; format: functional; method in brief: as §1
Mus musculus [8] = experiment: Antitumor activity against leukemia P388 cell line in mice was determined at 10 mg/kg intraperitoneal dose; format: functional; method in brief: as §1
Mus musculus [9] = experiment: Antitumor activity against leukemia P388 cell line in mice was determined at 20 mg/kg intraperitoneal dose; format: functional; method in brief: as §1
Mus musculus [10] = experiment: Antitumor activity against leukemia P388 cell line in mice was determined at 40 mg/kg intraperitoneal dose; format: functional; method in brief: as §1
Mus musculus [11] = experiment: Antitumor activity against leukemia P388 cell line in mice was determined at 25 mg/kg intraperitoneal dose; format: functional; method in brief: as §1
Mus musculus [12] = experiment: Antitumor activity against leukemia P388 cell line in mice was determined at 50 mg/kg intraperitoneal dose; format: functional; method in brief: as §1
Mus musculus [13] = experiment: Antitumor activity against leukemia P388 cell line in mice was determined at 2.5 mg/kg intraperitoneal dose; format: functional; method in brief: as §1

CCOC(c1ccccc1)c1ccc(C(C)C)cc(=O)c1O (centres undefined)
T/C (Mus musculus [1]): inactive
IC50 [2]: < 0.3 mg/L

CCOC(c1ccc(OC)cc1)c1ccc2cccnc2c1O (centres undefined)
T/C (Mus musculus [3]): 112%
T/C (Mus musculus [4]): 129%
IC50 [2]: 0.8 mg/L (≈ 2.59 µM)

COc1ccc(C(c2ccc3cccnc3c2O)c2ccc3cccnc3c2O)cc1
T/C (Mus musculus [5]): 164%
T/C (Mus musculus [6]): 111%
T/C (Mus musculus [7]): 128%
IC50 [2]: < 0.3 mg/L

Oc1c(C2OCCc3ccccc32)ccc2cccnc12 (centres undefined)
T/C (Mus musculus [1]): inactive
IC50 [2]: 1.3 mg/L (≈ 4.69 µM)

COc1ccc(C(c2c(O)ccc3ncccc23)c2c(O)ccc3ncccc23)cc1
T/C (Mus musculus [1]): inactive
IC50 [2]: 17 mg/L (≈ 41.6 µM)

CCOC(c1ccc(OC)cc1)c1c(O)ccc2ncccc12 (centres undefined)
T/C (Mus musculus [1]): inactive
IC50 [2]: 44 mg/L (≈ 142 µM)

COc1ccc(C(c2ccc(C(C)C)cc(=O)c2O)c2ccc(C(C)C)cc(=O)c2O)cc1
T/C (Mus musculus [8]): 170%
IC50 [2]: < 0.3 mg/L

Oc1c(C(c2ccco2)c2ccc3cccnc3c2O)ccc2cccnc12
T/C (Mus musculus [8]): 113%
T/C (Mus musculus [9]): 120%
T/C (Mus musculus [10]): 138%
IC50 [2]: < 0.3 mg/L

COc1ccc(C(c2ccc3cccnc3c2O)c2oc(CO)cc(=O)c2O)cc1 (centres undefined)
T/C (Mus musculus [5]): 120%
T/C (Mus musculus [11]): 138%
T/C (Mus musculus [12]): 135%
IC50 [2]: < 0.3 mg/L

CC(C)c1ccc(C2OCCc3ccccc32)c(O)c(=O)c1 (centres undefined)
T/C (Mus musculus [3]): 112%

COc1ccc(C(c2ccc(C(C)C)cc(=O)c2O)c2oc(CO)cc(=O)c2O)cc1 (centres undefined)
T/C (Mus musculus [5]): 128%
T/C (Mus musculus [11]): 146%
T/C (Mus musculus [12]): 152%
IC50 [2]: 0.5 mg/L (≈ 1.18 µM)

Oc1c(C(c2cccs2)c2ccc3cccnc3c2O)ccc2cccnc12
T/C (Mus musculus [8]): 125%
T/C (Mus musculus [13]): 108%
T/C (Mus musculus [9]): 136%
IC50 [2]: < 0.3 mg/L
